Measurements taken from ChEMBL document CHEMBL1166006, “Bacterial transferase MraY inhibitors: synthesis and biological evaluation” (Bioorg Med Chem, 2010).
Active and inactive are the calls of the source. The calls are words filed in the database; no cut-off is given here.

Assays:
[1] = molecular target: T1, Phospho-N-acetylmuramoyl-pentapeptide-transferase (Bacillus subtilis (strain 168), UniProt Q03521); experiment: Inhibition of Bacillus subtilis transferase MraY after 30 mins
T1 sequence (Q03521 whole entry): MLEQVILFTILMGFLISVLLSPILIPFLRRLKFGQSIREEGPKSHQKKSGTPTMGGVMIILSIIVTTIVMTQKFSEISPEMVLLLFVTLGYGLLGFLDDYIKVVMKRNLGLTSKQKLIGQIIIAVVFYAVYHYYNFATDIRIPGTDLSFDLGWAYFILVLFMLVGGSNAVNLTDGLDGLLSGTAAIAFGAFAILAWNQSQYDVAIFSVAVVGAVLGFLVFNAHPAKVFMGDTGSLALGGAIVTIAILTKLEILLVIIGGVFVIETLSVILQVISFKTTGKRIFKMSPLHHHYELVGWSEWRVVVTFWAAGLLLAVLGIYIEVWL
Method in brief: (§1)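 Enzyme addition started the reaction, which ran 30 min at 37 °C and was stopped by 1 min at 100 °C. Radioactive spots were quantified by scanner. Residual activity (screen at 2 mM) and IC₅₀ were calculated against an inhibitor-free control; mean of triplicates.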

Escherichia coli = experiment: Inhibition of Escherichia coli MurG at 1 mM after 30 mins
Method in brief: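 MurG from E. coli was assayed in final 200 mM Tris–HCl pH 7.5, 10 mM MgCl₂, UDP-[¹⁴C]GlcNAc, lipid I analogue and 35% (v/v) DMSO. The reaction ran 30 min at 37 °C and was stopped by boiling 3 min, then lyophilised. The residue was taken up in 2-propanol/ammonium hydroxide/water (6:3:1), which was also the chromatography mobile phase. Radioactive spots were quantified by scanner.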

[2] = molecular target: T2, Phospho-N-acetylmuramoyl-pentapeptide-transferase (Bacillus subtilis (strain 168)) (UniProt Q03521); experiment: Inhibition of Bacillus subtilis transferase MraY assessed as residual activity at 2 mM after 30 mins; method in brief: as §1
T2 sequence (whole entry): T1 sequence (Q03521 whole entry)

| SMILES | IC50 [1] | inhibition (Escherichia coli) | Activity [2] |
| --- | --- | --- | --- |
| NCc1cn(C[C@H]2O[C@@H](OC[C@H]3O[C@@H](Cn4ccc(=O)[nH]c4=O)[C@@H](O)[C@@H]3O)[C@H](O)[C@@H]2O)nn1 | 595 µM | inactive |  |
| NC[C@H]1O[C@@H](OC[C@H]2O[C@@H](Cn3ccc(=O)[nH]c3=O)[C@@H](O)[C@@H]2O)[C@H](O)[C@@H]1O | 580 µM | inactive |  |
| O=C(NC[C@H]1O[C@@H](OC[C@H]2O[C@@H](Cn3ccc(=O)[nH]c3=O)[C@@H](O)[C@@H]2O)[C@H](O)[C@@H]1O)[C@@H]1CCCN1 |  | inactive | 61% |
| O=C(NCc1cn(C[C@H]2O[C@@H](OC[C@H]3O[C@@H](Cn4ccc(=O)[nH]c4=O)[C@@H](O)[C@@H]3O)[C@H](O)[C@@H]2O)nn1)[C@@H]1CCCN1 | 820 µM | inactive |  |
| N=C(N)NCc1cn(C[C@H]2O[C@@H](OC[C@H]3O[C@@H](Cn4ccc(=O)[nH]c4=O)[C@@H](O)[C@@H]3O)[C@H](O)[C@@H]2O)nn1 | 600 µM | inactive |  |
| N=C(N)NC[C@H]1O[C@@H](OC[C@H]2O[C@@H](Cn3ccc(=O)[nH]c3=O)[C@@H](O)[C@@H]2O)[C@H](O)[C@@H]1O | 1790 µM | inactive |  |
